This note sets out measurements from ChEMBL document CHEMBL3217744, “Non-iminosugar glucocerebrosidase small molecule chaperones” (Medchemcomm, 2012).

The target in data set [1] is T1, Lysosomal acid glucosylceramidase (Homo sapiens, UniProt P04062, N409S). Briefly: (§1) Inhibition of glucocerebrosidase N370S mutant in spleen homogenates of patient with Gaucher disease using resorufin-beta-D-glucopyranoside as substrate after 20 mins fluorescence assay. In kind it is tissue-based.
Data set [2] concerns T2, Lysosomal acid glucosylceramidase (Homo sapiens), P04062 [N409S].
T2 sequence (whole entry): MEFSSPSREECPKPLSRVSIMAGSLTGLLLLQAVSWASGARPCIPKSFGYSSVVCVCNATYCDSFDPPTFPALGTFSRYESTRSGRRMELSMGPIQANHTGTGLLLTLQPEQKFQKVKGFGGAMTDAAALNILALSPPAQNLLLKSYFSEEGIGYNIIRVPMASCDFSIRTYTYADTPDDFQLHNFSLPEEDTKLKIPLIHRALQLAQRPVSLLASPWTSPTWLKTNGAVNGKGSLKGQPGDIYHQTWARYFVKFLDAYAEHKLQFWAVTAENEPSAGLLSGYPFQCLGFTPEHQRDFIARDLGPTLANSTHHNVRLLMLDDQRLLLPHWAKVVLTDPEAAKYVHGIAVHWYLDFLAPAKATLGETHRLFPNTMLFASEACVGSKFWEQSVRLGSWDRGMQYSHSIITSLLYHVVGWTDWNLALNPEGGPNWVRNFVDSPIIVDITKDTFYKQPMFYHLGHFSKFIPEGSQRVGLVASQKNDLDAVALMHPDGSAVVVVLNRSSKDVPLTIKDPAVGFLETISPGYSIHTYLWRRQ
Described as §1. The data set is classed as tissue-based.

The target in data set [3] is Somatostatin receptor type 4 (Homo sapiens, UniProt P31391). The experiment in a line: Binding affinity to human SST4 receptor.
The subject of data set [4] is T2, Lysosomal acid glucosylceramidase (Homo sapiens), P04062 [N409S]. The experiment in a line: Induction of glucocerebrosidase N370S mutant translocation in fibroblasts of patient with Gaucher disease assessed as co-localization of LAMP-1 in lysosomes at 1 uM after 5 days by laser scanning confocal microscopic analysis. Summed up:
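Gaucher patient fibroblasts on chamber slides, treated 5 days with compound. Cells fixed in 3% paraformaldehyde and permeabilized with 0.1% Triton-X. Stained with anti-LAMP-1 (1:100) and anti-GCase R386 (1:500), then Alexa-488/555 secondaries and DAPI. Imaged by confocal laser scanning at identical laser settings; collapsed z-stacks.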

Data set [5] in a line: Plasma concentration in C57BL/6 mouse at 30 mg/kg, ip after 12 hrs. The data set is classed as ADME, organism-based. The arrangement: dose 30 mg/kg, route intraperitoneal. A digest of the protocol:
(§2)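 Male C57BL/6 mice (20-21 g), single IP dose of 30 mg/kg at 3 mg/mL, 10 mL/kg, in 5% DMAC/5% Solutol HS 15/90% 10 mM pH 7.4 phosphate buffer; n=3 per time point. Retro-orbital blood into K2EDTA under isoflurane, pre-dose to 24 h. Plasma protein-precipitated with acetonitrile containing testosterone internal standard; LC-MS/MS positive ESI MRM; calibration 1.00-10000 ng/mL.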

A short description of data set [6]: Plasma concentration in C57BL/6 mouse at 30 mg/kg, ip after 0.083 hrs. The data set is classed as ADME, organism-based. The arrangement: dose 30 mg/kg, route intraperitoneal. Summed up:
as §2

The test system of data set [7] is Mus musculus. The experiment in a line: Half life in C57BL/6 mouse at 30 mg/kg, ip after 24 hrs. In kind it is ADME, organism-based. The settings on record: in vivo. The arrangement: dose 30 mg/kg, route intraperitoneal. A digest of the protocol:
as §2

Data set [8] is described as follows: Plasma concentration in C57BL/6 mouse at 30 mg/kg, ip after 2 hrs. The data set is classed as ADME, organism-based. The arrangement: dose 30 mg/kg, route intraperitoneal. A digest of the protocol: as §2
For data set [9], the system named is Mus musculus. The experiment in a line: Cmax in C57BL/6 mouse at 30 mg/kg, ip after 24 hrs. In kind it is ADME, organism-based. The arrangement: dose 30 mg/kg, route intraperitoneal. The settings on record: in vivo. A digest of the protocol: as §2
The subject of data set [10] is Mus musculus. Briefly: AUC (infinity) in C57BL/6 mouse at 30 mg/kg, ip after 24 hrs. The settings on record: in vivo. The data set is classed as ADME, organism-based, Plasma. The arrangement: time infinity, dose 30 mg/kg, route intraperitoneal. Summed up:
as §2

Data set [11] has as its system Mus musculus. Briefly: Tmax in C57BL/6 mouse at 30 mg/kg, ip after 24 hrs. The data set is classed as ADME, organism-based. The arrangement: dose 30 mg/kg, route intraperitoneal. The settings on record: in vivo. Summed up:
as §2

The target in data set [12] is T1, Lysosomal acid glucosylceramidase. Briefly: Inhibition of glucocerebrosidase N370S mutant in spleen homogenates of patient with Gaucher disease using resorufin-beta-D-glucopyranoside as substrate after 60 mins fluorescence assay. In kind it is tissue-based.
The nature of data set [13]: Plasma concentration in C57BL/6 mouse at 30 mg/kg, ip after 4 hrs. In kind it is ADME, organism-based. The arrangement: dose 30 mg/kg, route intraperitoneal. Summed up:
as §2

The test system of data set [14] is Mus musculus. The experiment in a line: AUClast in C57BL/6 mouse at 30 mg/kg, ip after 24 hrs. In kind it is ADME, organism-based, Plasma. The arrangement: time < 24 hr, dose 30 mg/kg, route intraperitoneal. The settings on record: in vivo. A digest of the protocol: as §2
The nature of data set [15]: Plasma concentration in C57BL/6 mouse at 30 mg/kg, ip after 1 hr. In kind it is ADME, organism-based. The arrangement: dose 30 mg/kg, route intraperitoneal. A digest of the protocol: as §2
Data set [16] can be described thus: Plasma concentration in C57BL/6 mouse at 30 mg/kg, ip after 8 hrs. The data set is classed as ADME, organism-based. The arrangement: dose 30 mg/kg, route intraperitoneal. A digest of the protocol: as §2
Data set [17] is described as follows: Plasma concentration in C57BL/6 mouse at 30 mg/kg, ip after 24 hrs. The data set is classed as ADME, organism-based. The arrangement: dose 30 mg/kg, route intraperitoneal. A digest of the protocol: as §2
Data set [18] is described as follows: Plasma concentration in C57BL/6 mouse at 30 mg/kg, ip after 0.25 hrs. The data set is classed as ADME, organism-based. The arrangement: dose 30 mg/kg, route intraperitoneal. Summed up:
as §2

A short description of data set [19]: Plasma concentration in C57BL/6 mouse at 30 mg/kg, ip after 0.5 hrs. The data set is classed as ADME, organism-based. The arrangement: dose 30 mg/kg, route intraperitoneal. Summed up: as §2

Activity calls are given as the source filed them. The calls are words filed in the database; no cut-off is given here.

Sequence of Somatostatin receptor type 4 (P31391 whole entry): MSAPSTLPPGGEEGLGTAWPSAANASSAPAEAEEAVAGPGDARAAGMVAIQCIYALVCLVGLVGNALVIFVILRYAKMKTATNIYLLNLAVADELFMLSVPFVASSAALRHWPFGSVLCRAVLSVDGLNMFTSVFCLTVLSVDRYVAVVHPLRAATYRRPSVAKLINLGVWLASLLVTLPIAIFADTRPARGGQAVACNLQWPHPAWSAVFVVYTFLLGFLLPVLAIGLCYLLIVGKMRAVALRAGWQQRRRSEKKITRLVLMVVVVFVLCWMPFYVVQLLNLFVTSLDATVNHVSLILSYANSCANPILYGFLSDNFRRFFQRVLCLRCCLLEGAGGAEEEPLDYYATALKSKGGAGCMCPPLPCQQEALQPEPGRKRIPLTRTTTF

In [1], `S=C(NCCCc1c[nH]cn1)NCCCN(Cc1ccc(Cl)c(Cl)c1)c1ccccn1` registered an IC50 of 7300 nM.

As for `CC(=O)NCCCNC(=S)NCCCN(Cc1ccc(Cl)cc1)c1ccc(Br)cn1`, the inhibition result in data set [2] is “inactive”.

In turn, `S=C(NCCCc1cnc[nH]1)NCCCN(CCc1ccccc1)c1ccc(Br)cn1` had a half-inhibitory concentration (IC50) in [1] of 2800 nM.

For the compound `S=C(NCCCc1c[nH]cn1)NCCCN(Cc1ccc(Cl)cc1)c1ccc(Br)cn1`, the IC50 in data set [1] is 1200 nM.

`CCCCNC(=S)NCCCN(Cc1ccc(Cl)c(Cl)c1)c1ccc(Br)cn1`: in data set [2], the inhibition result is “inactive”.

In turn, `S=C(NCCCc1c[nH]cn1)NCCCN(Cc1ccccc1)c1ccc(Br)cn1` showed an IC50 in [1] of 5800 nM.

Compound `S=C(NCCCc1cnc[nH]1)NCCCN(CCc1ccc(Cl)cc1)c1ccc(Br)cn1` had an IC50 in data set [1] of 2000 nM.

Take `S=C(NCCCN(Cc1ccc(Cl)c(Cl)c1)c1ccc(Br)cn1)NCCc1c[nH]cn1`: the midpoint of inhibition in data set [1], the IC50, lay at 18300 nM.

In turn, `NCCCNC(=S)NCCCN(Cc1ccc(Cl)cc1)c1ccc(Br)cn1` registered a half-maximal inhibitory concentration (IC50) in data set [1] of 45000 nM.

In turn, `O=C(NCCCc1cnc[nH]1)NCCCN(Cc1ccc(Cl)cc1)c1ccc(Br)cn1` registered a concentration for half-maximal inhibition (IC50) in data set [1] of 1000 nM.

As to `S=C(NCCCc1cnc[nH]1)NCCCN(Cc1ccc(Cl)cc1)c1cc(-c2ccccc2)ccn1`, the IC50 in [1] turned out to be 4000 nM.

Consider `CN(CCCN(Cc1ccc(Cl)cc1)c1ccc(Br)cn1)C(=S)NCCCc1cnc[nH]1`, for which, in data set [3], the Ki was 19 nM. The 50% inhibitory concentration (IC50) in data set [1] was 2800 nM.

Take `S=C(NCCCc1c[nH]cn1)NCCN(Cc1ccc(Cl)c(Cl)c1)c1ccc(Br)cn1`: the IC50 in data set [1] came to 2100 nM.

Consider `CCCCN(CCCNC(=S)NCCCc1c[nH]cn1)c1ccc(Br)cn1`, for which the IC50 in data set [1] is 8200 nM.

`O=C(NCCCc1c[nH]cn1)NCCCN(Cc1ccc(Cl)c(Cl)c1)c1ccc(Br)cn1` came in with an IC50 in data set [1] of 600 nM.

`S=C(NCCCc1cnc[nH]1)NCCCN(Cc1ccc(Cl)cc1)c1ccc(Br)cc1`: the affinity in data set [3] corresponds to a Ki of 160 nM. Further, the IC50 in data set [1] came to 1300 nM. Besides, the outcome in data set [4] was Active.

As to `S=C(NCCCc1c[nH]cn1)NCCCN(Cc1ccc(Cl)c(Cl)c1)c1ccc(Br)cn1`, the concentration at 12 h in data set [5] was determined as 200 nM. This compound returned a concentration at 0.083 h in data set [6] of 3.03 µM. The compound also returned a t1/2 in the data set on Mus musculus [7] of 2.57 h. For the same compound, the concentration at 2 h in [8] amounted to 6.17 µM. The Cmax in the data set on Mus musculus [9] was 3553 ng/mL. The compound further had an AUC in the data set on Mus musculus [10] of 20700 ng·h/mL. For the same compound, the time to peak (Tmax) with Mus musculus [11] was 1 h. Besides, the IC50 in data set [12] turned out to be 580 nM; in data set [1] it was 600 nM. This compound also gave a concentration at 4 h in data set [13] of 4.29 µM. Moreover, the AUClast in the data set with Mus musculus [14] is 20600 ng·h/mL. In addition, the concentration at 1 h in [15] worked out at 6.39 µM. The compound also yielded a concentration at 8 h in data set [16] of 1350 nM. The concentration at 24 h in data set [17] came to 20 nM. Moreover, in [4], the result was Active. Moreover, the concentration at 0.25 h in data set [18] is 4.24 µM. Moreover, in [19], the concentration at 0.5 h was 4.84 µM.

In turn, `S=C(NCCCNc1ccc(Br)cn1)NCCCc1c[nH]cn1` showed an inhibition constant Ki in [3] of 690 nM. The compound further showed a half-maximal inhibitory concentration (IC50) in data set [1] of 46000 nM.

With `OC[C@H]1CNC[C@@H](O)[C@@H]1O`, in [4], the result was Active.

`CN(CCCc1cnc[nH]1)C(=S)NCCCN(Cc1ccc(Cl)cc1)c1ccc(Br)cn1` gave a Ki in data set [3] of 26 nM. In data set [1], this compound displayed an IC50 of 18000 nM.

`S=C(NCCCCN(Cc1ccc(Cl)cc1)c1ccc(Br)cn1)NCCCc1cnc[nH]1` came in with an IC50 in [1] of 800 nM.

With `S=C(NCCCc1cnc[nH]1)NCCCN(Cc1ccc(Cl)cc1)c1ccc(-c2ccccc2)cn1`, half-maximal inhibition in data set [1] (IC50) required 1300 nM.

The IC50 is the concentration needed to halve the response being measured. A word on the Ki: it is a dissociation constant, usually derived from enzyme kinetics or from competition with a known ligand. The low end stands for higher affinity, the high end for lower affinity. The term Cmax denotes the peak of the concentration-time curve. The term AUC denotes the area under the concentration-time curve, a measure of exposure. High values mean high exposure, low ones low exposure. One may read the Tmax as the time at which the peak concentration occurs.
